Results from ChEMBL document CHEMBL3091463, “Cytotoxic ent-kaurane diterpenoids from Salvia cavaleriei” (J Nat Prod, 2013).

What was measured:
[1] = system: A549; assay: Cytotoxicity against human A549 cells after 48 hrs by MTS assay; assay type: functional, cell-based; details: A549, 48 h
Procedure, shortened: (§1)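 Cells were kept in RPMI-1640 or DMEM with 10% FBS at 37 °C under 5% CO2 and seeded at 1 × 10^5 cells/mL, with adherent cells allowed 12 h to attach. Compounds were tested at 0.064, 0.32, 1.6, 8 and 40 μM, in triplicate, for 48 h at 37 °C. Cisplatin and paclitaxel were the positive controls. MTS was then added for 4 h and absorbance read at […]. IC50 was calculated by the Reed and Muench method.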

[2] = system: HL-60; assay: Cytotoxicity against human HL60 cells after 48 hrs by MTS assay; assay type: functional, cell-based; details: HL-60, 48 h; procedure, shortened: as §1
[3] = system: SW480; assay: Cytotoxicity against human SW480 cells after 48 hrs by MTS assay; assay type: functional, cell-based; details: SW480, 48 h; procedure, shortened: as §1
[4] = Cytotoxicity against human BEAS2B cells after 48 hrs by MTS assay; assay type: cell-based; details: BEAS-2B
[5] = system: SMMC-7721; assay: Cytotoxicity against human SMMC7721 cells after 48 hrs by MTS assay; assay type: functional, cell-based; details: SMMC-7721, 48 h; procedure, shortened: as §1
[6] = system: MCF7; assay: Cytotoxicity against human MCF7 cells after 48 hrs by MTS assay; assay type: functional, cell-based; details: MCF7, 48 h; procedure, shortened: as §1

| Compound | IC50 [1] | IC50 [2] | IC50 [3] | IC50 [4] | IC50 [5] | IC50 [6] |
| --- | --- | --- | --- | --- | --- | --- |
| C=C1C(=O)[C@@]23[C@H](O)C[C@@H]4C(C)(C)[C@@H](OC(C)=O)CC[C@@]4(C)[C@@H]2C(=O)C[C@@H]1[C@H]3O | 2700 nM | 2800 nM | 1600 nM | 2000 nM | 3000 nM | 2500 nM |
| COC[C@H]1C(=O)[C@@]23[C@H](O)C[C@@H]4[C@@](C)(COC(C)=O)CCC[C@@]4(C)[C@@H]2C(=O)C[C@@H]1[C@H]3O | 3000 nM | 2800 nM | 2600 nM | 3000 nM | 3500 nM | 2000 nM |
| C=C1C(=O)[C@@]23[C@H](O)C[C@@H]4C(C)(C)[C@@H](OC(C)=O)CC[C@@]4(C)[C@@H]2[C@@H](O)C[C@@H]1[C@H]3O | > 10000 nM | 9700 nM | 5500 nM | > 10000 nM | 3800 nM | > 10000 nM |
| C=C1C(=O)[C@@]23[C@H](O)C[C@@H]4C(C)(C)[C@@H](OC(C)=O)CC[C@@]4(C)[C@@H]2[C@@H]2O[C@@H]2[C@@H]1[C@H]3O | 1100 nM | 650 nM | 1800 nM | 730 nM | 1300 nM | 3000 nM |
| C=C1C(=O)[C@@]23[C@H](O)C[C@@H]4C(C)(C)C(=O)CC[C@@]4(C)[C@@H]2[C@H](O)C[C@@H]1[C@H]3O | > 10000 nM | > 10000 nM | 8100 nM | > 10000 nM | > 10000 nM | > 10000 nM |
| COC[C@@H]1C(=O)[C@@]23[C@H](O)C[C@@H]4[C@@](C)(COC(C)=O)CCC[C@@]4(C)[C@@H]2C(=O)C[C@@H]1[C@H]3O | > 10000 nM | > 10000 nM | 6700 nM | > 10000 nM | > 10000 nM | > 10000 nM |
| C=C1C(=O)[C@@]23[C@H](O)C[C@@H]4C(C)(C)[C@@H](OC(C)=O)CC[C@@]4(C)[C@@H]2C=C[C@@H]1[C@H]3O | 3100 nM | 2100 nM | 2800 nM | 880 nM | 2800 nM | 1700 nM |
| COC[C@H]1C(=O)[C@@]23[C@H](O)C[C@@H]4C(C)(C)[C@@H](OC(C)=O)CC[C@@]4(C)[C@@H]2C(=O)C[C@@H]1[C@H]3O | 2900 nM | 3700 nM | 2000 nM | 2500 nM | 4000 nM | 2500 nM |
| CCOC[C@@H]1C(=O)[C@@]23[C@H](O)C[C@@H]4C(C)(C)[C@@H](OC(C)=O)CC[C@@]4(C)[C@@H]2C(=O)C[C@@H]1[C@H]3O | > 10000 nM | > 10000 nM | > 10000 nM | > 10000 nM | > 10000 nM | > 10000 nM |
| C=C1C(=O)[C@@]23[C@H](O)C[C@@H]4C(C)(C)[C@@H](OC(C)=O)CC[C@@]4(C)[C@@H]2[C@H](O)C[C@@H]1[C@H]3O | 3500 nM | 2500 nM | 1400 nM | 2800 nM | 1100 nM | 3400 nM |
| CCOC[C@H]1C(=O)[C@@]23[C@H](O)C[C@@H]4C(C)(C)[C@@H](OC(C)=O)CC[C@@]4(C)[C@@H]2C(=O)C[C@@H]1[C@H]3O | 3500 nM | 3300 nM | 3000 nM | 2800 nM | 3500 nM | 3100 nM |
| CC(=O)O[C@H]1C(=O)[C@@]2(C)[C@H]([C@H](OC(=O)c3ccccc3)[C@]3(O)C[C@H](OC(=O)[C@H](O)[C@@H](NC(=O)c4ccccc4)c4ccccc4)C(C)=C1C3(C)C)[C@]1(OC(C)=O)CO[C@@H]1C[C@@H]2O [PACLITAXEL] | < 8 nM | < 8 nM | < 8 nM | 580 nM | < 8 nM | < 8 nM |
| COC[C@@H]1C(=O)[C@@]23[C@H](O)C[C@@H]4C(C)(C)C(=O)CC[C@@]4(C)[C@@H]2C(=O)C[C@@H]1[C@H]3O | > 10000 nM | > 10000 nM | > 10000 nM | > 10000 nM | > 10000 nM | > 10000 nM |
| C=C1C(=O)[C@@]23[C@H](O)C[C@@H]4[C@@](C)(COC(C)=O)CCC[C@@]4(C)[C@@H]2C(=O)C[C@@H]1[C@H]3O | 940 nM | 710 nM | 1700 nM | 870 nM | 960 nM | 1800 nM |
| C=C1C(=O)[C@@]23[C@H](O)C[C@@H]4C(C)(C)[C@@H](O)CC[C@@]4(C)[C@@H]2C(=O)C[C@@H]1[C@H]3O | > 10000 nM | > 10000 nM | 7600 nM | > 10000 nM | > 10000 nM | > 10000 nM |
| C=C1C(=O)[C@@]23[C@H](O)C[C@@H]4C(C)(C)C(=O)CC[C@@]4(C)[C@@H]2C(=O)C[C@@H]1[C@H]3O | 6400 nM | 3300 nM | 2200 nM | 3100 nM | 4900 nM | 3100 nM |
